# Test system: U2OS
# Experiment: Multiplex assay against U2OS
# Assay type: toxicity, cell-based
# Details: human
# Method in brief: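 With compound added, live cells were imaged on a CQ1 microscope at 37°C and 5% CO2; staining with Hoechst33342, BioTracker Green Microtubule Cytoskeleton Dye, MitoTracker Red and Annexin V Alexa Fluor 680 had been done at seeding. The CellPathfinder machine-learning gating scheme split cells into Hoechst high-intensity objects or normal cells, normal cells into healthy, pyknosed or fragmented nuclei, and pyknosed cells into mitotic or apoptotic. The tubulin, mitochondrial-mass and membrane-permeability phenotypes are per cents of healthy-nucleus cells.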
# [1] = 12 h, 1 µM, compound concentration 1 uM, replicate 1
# [2] = 12 h, 1 µM, compound concentration 1 uM, replicate 2
# [3] = 12 h, 10 µM, compound concentration 10 uM, replicate 1
# [4] = 12 h, 10 µM, compound concentration 10 uM, replicate 2
# [5] = 24 h, 1 µM, compound concentration 1 uM, replicate 1
# [6] = 24 h, 1 µM, compound concentration 1 uM, replicate 2
# [7] = 24 h, 10 µM, compound concentration 10 uM, replicate 1
# [8] = 24 h, 10 µM, compound concentration 10 uM, replicate 2
# [9] = 48 h, 1 µM, compound concentration 1 uM, replicate 1
# [10] = 48 h, 1 µM, compound concentration 1 uM, replicate 2
# [11] = 48 h, 10 µM, compound concentration 10 uM, replicate 1
# [12] = 48 h, 10 µM, compound concentration 10 uM, replicate 2
smiles,measurement,setting,value
CN1CCN(c2ccc(OC(F)(F)F)c(Nc3ncc4c(n3)-c3c(c(C(N)=O)nn3CCO)CC4)c2)CC1 [ONVANSERTIB],Population Apoptotic (%),[1],36%
same,Population Fragmented Nuclei (%),[1],14%
same,Population Healthy Nuclei (%),[1],78%
same,Population Hoechst High Intensity Objects (%),[1],6%
same,Population Membrane Permeable-Phenotype (%),[1],11%
same,Population Mitochondria Different-Phenotype (%),[1],10%
same,Population Mitotic Cells (%),[1],63%
same,Population Normal (%),[1],94%
same,Population Pyknosed Nuclei (%),[1],7%
same,Population Tubulin-Different-Phenotype (%),[1],13%
same,Total Cell Count,[1],569
same,Population Apoptotic (%),[2],25%
same,Population Fragmented Nuclei (%),[2],11%
same,Population Healthy Nuclei (%),[2],80%
same,Population Hoechst High Intensity Objects (%),[2],14%
same,Population Membrane Permeable-Phenotype (%),[2],0%
same,Population Mitochondria Different-Phenotype (%),[2],14%
same,Population Mitotic Cells (%),[2],75%
same,Population Normal (%),[2],85%
same,Population Tubulin-Different-Phenotype (%),[2],16%
same,Total Cell Count,[2],66
same,Population Apoptotic (%),[3],72%
same,Population Fragmented Nuclei (%),[3],10%
same,Population Healthy Nuclei (%),[3],79%
same,Population Hoechst High Intensity Objects (%),[3],6%
same,Population Membrane Permeable-Phenotype (%),[3],3%
same,Population Mitochondria Different-Phenotype (%),[3],77%
same,Population Mitotic Cells (%),[3],27%
same,Population Normal (%),[3],93%
same,Population Pyknosed Nuclei (%),[3],10%
same,Population Tubulin-Different-Phenotype (%),[3],84%
same,Total Cell Count,[3],150
same,Population Apoptotic (%),[4],40%
same,Population Fragmented Nuclei (%),[4],9%
same,Population Healthy Nuclei (%),[4],78%
same,Population Hoechst High Intensity Objects (%),[4],19%
same,Population Membrane Permeable-Phenotype (%),[4],0%
same,Population Mitochondria Different-Phenotype (%),[4],84%
same,Population Mitotic Cells (%),[4],60%
same,Population Normal (%),[4],80%
same,Population Pyknosed Nuclei (%),[4],12%
same,Population Tubulin-Different-Phenotype (%),[4],78%
same,Total Cell Count,[4],61
same,Population Apoptotic (%),[5],35%
same,Population Fragmented Nuclei (%),[5],14%
same,Population Healthy Nuclei (%),[5],73%
same,Population Hoechst High Intensity Objects (%),[5],7%
same,Population Membrane Permeable-Phenotype (%),[5],12%
same,Population Mitochondria Different-Phenotype (%),[5],17%
same,Population Mitotic Cells (%),[5],64%
same,Population Normal (%),[5],92%
same,Population Pyknosed Nuclei (%),[5],12%
same,Population Tubulin-Different-Phenotype (%),[5],18%
same,Total Cell Count,[5],962
same,Population Apoptotic (%),[6],57%
same,Population Fragmented Nuclei (%),[6],21%
same,Population Healthy Nuclei (%),[6],65%
same,Population Hoechst High Intensity Objects (%),[6],5%
same,Population Membrane Permeable-Phenotype (%),[6],5%
same,Population Mitochondria Different-Phenotype (%),[6],32%
same,Population Mitotic Cells (%),[6],42%
same,Population Normal (%),[6],94%
same,Population Pyknosed Nuclei (%),[6],13%
same,Population Tubulin-Different-Phenotype (%),[6],11%
same,Total Cell Count,[6],73
same,Population Apoptotic (%),[7],82%
same,Population Healthy Nuclei (%),[7],79%
same,Population Hoechst High Intensity Objects (%),[7],4%
same,Population Membrane Permeable-Phenotype (%),[7],1%
same,Population Mitochondria Different-Phenotype (%),[7],77%
same,Population Mitotic Cells (%),[7],17%
same,Population Normal (%),[7],95%
same,Population Pyknosed Nuclei (%),[7],9%
same,Population Tubulin-Different-Phenotype (%),[7],53%
same,Total Cell Count,[7],151
same,Population Apoptotic (%),[8],40%
same,Population Fragmented Nuclei (%),[8],11%
same,Population Healthy Nuclei (%),[8],77%
same,Population Hoechst High Intensity Objects (%),[8],16%
same,Population Membrane Permeable-Phenotype (%),[8],5%
same,Population Mitochondria Different-Phenotype (%),[8],82%
same,Population Mitotic Cells (%),[8],60%
same,Population Normal (%),[8],83%
same,Population Pyknosed Nuclei (%),[8],11%
same,Population Tubulin-Different-Phenotype (%),[8],55%
same,Total Cell Count,[8],55
same,Population Apoptotic (%),[9],62%
same,Population Fragmented Nuclei (%),[9],25%
same,Population Healthy Nuclei (%),[9],56%
same,Population Hoechst High Intensity Objects (%),[9],5%
same,Population Membrane Permeable-Phenotype (%),[9],14%
same,Population Mitochondria Different-Phenotype (%),[9],49%
same,Population Mitotic Cells (%),[9],37%
same,Population Normal (%),[9],94%
same,Population Pyknosed Nuclei (%),[9],18%
same,Population Tubulin-Different-Phenotype (%),[9],13%
same,Total Cell Count,[9],1338
same,Population Apoptotic (%),[10],53%
same,Population Fragmented Nuclei (%),[10],27%
same,Population Healthy Nuclei (%),[10],45%
same,Population Hoechst High Intensity Objects (%),[10],6%
same,Population Membrane Permeable-Phenotype (%),[10],24%
same,Population Mitochondria Different-Phenotype (%),[10],48%
same,Population Mitotic Cells (%),[10],46%
same,Population Normal (%),[10],93%
same,Population Pyknosed Nuclei (%),[10],27%
same,Population Tubulin-Different-Phenotype (%),[10],12%
same,Total Cell Count,[10],97
same,Population Apoptotic (%),[11],91%
same,Population Fragmented Nuclei (%),[11],17%
same,Population Healthy Nuclei (%),[11],63%
same,Population Hoechst High Intensity Objects (%),[11],2%
same,Population Membrane Permeable-Phenotype (%),[11],5%
same,Population Mitochondria Different-Phenotype (%),[11],60%
same,Population Mitotic Cells (%),[11],8%
same,Population Normal (%),[11],97%
same,Population Pyknosed Nuclei (%),[11],19%
same,Population Tubulin-Different-Phenotype (%),[11],43%
same,Total Cell Count,[11],153
same,Population Apoptotic (%),[12],57%
same,Population Fragmented Nuclei (%),[12],20%
same,Population Hoechst High Intensity Objects (%),[12],10%
same,Population Membrane Permeable-Phenotype (%),[12],28%
same,Population Mitochondria Different-Phenotype (%),[12],67%
same,Population Mitotic Cells (%),[12],42%
same,Population Normal (%),[12],89%
same,Population Pyknosed Nuclei (%),[12],15%
same,Population Tubulin-Different-Phenotype (%),[12],57%
same,Total Cell Count,[12],59
